Results reported in ChEMBL document CHEMBL2380237, “Substituted imidazopyridazines are potent and selective inhibitors of Plasmodium falciparum calcium-dependent protein kinase 1 (PfCDPK1)” (Bioorg Med Chem Lett, 2013).
Values belong to the compound of their own block, whether it stands above or below them. Calls of active or inactive are those of the source. The rule behind the calls is not given here.

Assays:
Plasmodium berghei = experiment: Inhibition of Plasmodium berghei recombinant CDPK1 by fluorescence assay in presence of rhodamine-labeled ParM
Procedure, shortened: (§1)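 Recombinant CDPK1 (P. berghei or P. vivax) ATPase activity followed with an ADP-sensitive biosensor, rhodamine-labeled ParM; reaction progress tracked as rising fluorescence from ADP accumulation on a plate reader.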

[1] = Metabolic stability in human liver microsomes after 30 mins; format: ADME, Microsome; conditions: read-out: Stability
[2] = Metabolic stability in mouse liver microsomes after 30 mins; format: ADME, Microsome; conditions: read-out: Stability
[3] = target: Tyrosine-protein kinase Yes (Homo sapiens) (UniProt P07947); experiment: Inhibition of human YES1 at 1 uM
[4] = Intrinsic clearance in mouse; format: ADME, organism-based; conditions: in vivo
[5] = target: Tyrosine-protein kinase Lck (Homo sapiens) (UniProt P06239); experiment: Inhibition of human LCK at 1 uM
[6] = target: Dual specificity mitogen-activated protein kinase kinase 1 (Homo sapiens) (UniProt Q02750); experiment: Inhibition of human MKK1 at 1 uM
Plasmodium vivax = experiment: Inhibition of Plasmodium vivax recombinant CDPK1 by fluorescence assay in presence of rhodamine-labeled ParM; procedure, shortened: as §1
[7] = target: Mitogen-activated protein kinase kinase kinase 9 (Homo sapiens) (UniProt P80192); experiment: Inhibition of human MLK1 at 1 uM
[8] = target: Serine/threonine-protein kinase Chk2 (Homo sapiens) (UniProt O96017); experiment: Inhibition of human CHK2 at 1 uM
[9] = target: Proto-oncogene tyrosine-protein kinase Src (Homo sapiens) (UniProt P12931); experiment: Inhibition of human SRC at 1 uM
[10] = target: Ribosomal protein S6 kinase alpha-1 (Homo sapiens) (UniProt Q15418); experiment: Inhibition of human RSK1 at 1 uM
[11] = target: T1, NUAK family SNF1-like kinase 1 (Homo sapiens) (UniProt O60285); experiment: Inhibition of human NUAK1 at 1 uM
T1 sequence (whole entry): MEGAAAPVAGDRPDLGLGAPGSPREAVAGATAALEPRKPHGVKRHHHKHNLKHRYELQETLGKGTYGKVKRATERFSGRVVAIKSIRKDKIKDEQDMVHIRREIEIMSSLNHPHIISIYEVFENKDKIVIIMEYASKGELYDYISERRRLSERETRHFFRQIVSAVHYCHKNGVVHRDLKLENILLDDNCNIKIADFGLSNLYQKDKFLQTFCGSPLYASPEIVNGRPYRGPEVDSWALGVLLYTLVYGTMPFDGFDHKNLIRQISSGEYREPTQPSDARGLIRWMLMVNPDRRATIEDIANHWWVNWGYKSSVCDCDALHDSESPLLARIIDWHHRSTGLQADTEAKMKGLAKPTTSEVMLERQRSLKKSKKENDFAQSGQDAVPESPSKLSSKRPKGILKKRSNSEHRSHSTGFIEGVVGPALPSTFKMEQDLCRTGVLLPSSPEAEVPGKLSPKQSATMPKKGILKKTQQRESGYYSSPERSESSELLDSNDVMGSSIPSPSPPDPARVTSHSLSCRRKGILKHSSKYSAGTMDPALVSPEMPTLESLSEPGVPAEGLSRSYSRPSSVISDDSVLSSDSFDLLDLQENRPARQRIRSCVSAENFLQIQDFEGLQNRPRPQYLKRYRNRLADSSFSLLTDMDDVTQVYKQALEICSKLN

Homo sapiens = species on record: Homo sapiens; experiment: Inhibition of human VEGFR at 1 uM
[12] = target: T2, Serine/threonine-protein kinase D1 (Homo sapiens) (UniProt Q15139); experiment: Inhibition of human PKD1 at 1 uM
T2 sequence (whole entry): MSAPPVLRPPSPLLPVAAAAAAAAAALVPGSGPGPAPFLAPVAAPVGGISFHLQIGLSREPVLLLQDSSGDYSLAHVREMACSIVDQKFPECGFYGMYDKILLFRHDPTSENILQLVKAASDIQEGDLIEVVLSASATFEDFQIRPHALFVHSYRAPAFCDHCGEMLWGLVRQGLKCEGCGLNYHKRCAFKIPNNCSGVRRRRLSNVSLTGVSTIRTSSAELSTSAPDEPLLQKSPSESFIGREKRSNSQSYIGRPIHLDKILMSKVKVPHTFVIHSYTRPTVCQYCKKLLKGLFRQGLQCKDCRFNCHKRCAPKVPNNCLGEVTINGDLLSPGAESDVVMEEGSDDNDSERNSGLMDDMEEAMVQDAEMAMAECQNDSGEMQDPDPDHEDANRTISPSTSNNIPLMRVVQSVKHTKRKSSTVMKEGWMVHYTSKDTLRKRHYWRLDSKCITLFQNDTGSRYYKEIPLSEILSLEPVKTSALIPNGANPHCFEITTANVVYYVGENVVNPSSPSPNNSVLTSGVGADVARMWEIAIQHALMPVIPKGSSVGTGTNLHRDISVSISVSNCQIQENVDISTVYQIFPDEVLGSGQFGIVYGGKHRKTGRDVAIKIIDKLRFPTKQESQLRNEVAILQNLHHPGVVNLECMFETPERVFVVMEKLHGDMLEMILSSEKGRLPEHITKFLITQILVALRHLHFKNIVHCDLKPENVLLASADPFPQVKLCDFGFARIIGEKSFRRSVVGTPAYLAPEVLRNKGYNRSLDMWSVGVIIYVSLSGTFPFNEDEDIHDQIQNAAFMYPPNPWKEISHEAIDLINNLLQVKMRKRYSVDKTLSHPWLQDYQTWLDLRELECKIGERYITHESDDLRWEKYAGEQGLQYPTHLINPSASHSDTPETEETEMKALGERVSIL

[13] = target: T3, Mitogen-activated protein kinase kinase kinase kinase 2 (Homo sapiens) (UniProt Q12851); experiment: Inhibition of human GCK at 1 uM
T3 sequence (whole entry): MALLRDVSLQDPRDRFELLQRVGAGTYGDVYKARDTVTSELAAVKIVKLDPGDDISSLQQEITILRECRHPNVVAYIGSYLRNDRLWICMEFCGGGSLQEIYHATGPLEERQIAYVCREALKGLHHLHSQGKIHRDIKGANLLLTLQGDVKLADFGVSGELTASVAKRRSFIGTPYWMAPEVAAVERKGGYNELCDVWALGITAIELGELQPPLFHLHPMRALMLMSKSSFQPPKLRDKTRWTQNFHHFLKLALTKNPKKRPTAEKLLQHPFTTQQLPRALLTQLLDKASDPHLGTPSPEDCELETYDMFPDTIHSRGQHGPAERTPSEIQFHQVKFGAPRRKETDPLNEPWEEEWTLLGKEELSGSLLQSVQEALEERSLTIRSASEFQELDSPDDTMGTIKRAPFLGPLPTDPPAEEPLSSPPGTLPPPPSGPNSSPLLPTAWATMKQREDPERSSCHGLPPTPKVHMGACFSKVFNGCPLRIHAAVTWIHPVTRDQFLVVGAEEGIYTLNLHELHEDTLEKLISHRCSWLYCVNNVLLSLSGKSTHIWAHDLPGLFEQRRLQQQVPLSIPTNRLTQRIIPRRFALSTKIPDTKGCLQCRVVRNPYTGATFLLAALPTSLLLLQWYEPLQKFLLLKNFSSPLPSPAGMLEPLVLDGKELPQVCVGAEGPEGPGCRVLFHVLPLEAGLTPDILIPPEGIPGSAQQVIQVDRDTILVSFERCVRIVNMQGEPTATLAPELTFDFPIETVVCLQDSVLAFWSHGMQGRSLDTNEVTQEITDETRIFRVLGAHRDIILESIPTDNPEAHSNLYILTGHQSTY

[14] = target: Aurora kinase B (Homo sapiens) (UniProt Q96GD4); experiment: Inhibition of human Aurora B at 1 uM
[15] = target: Calcium/calmodulin-dependent protein kinase type 1 (Homo sapiens) (UniProt Q14012); experiment: Inhibition of human CAMK1 at 1 uM
[16] = target: Phosphorylase kinase (Homo sapiens) (UniProt P15735+P46020+P46019+Q93100+Q16816); experiment: Inhibition of human PHK at 1 uM; format: protein-complex assay
[17] = target: Receptor tyrosine-protein kinase erbB-4 (Homo sapiens) (UniProt Q15303); experiment: Inhibition of human HER4 at 1 uM

Chain of Ribosomal protein S6 kinase alpha-1 (Homo sapiens) (Q15418 whole entry): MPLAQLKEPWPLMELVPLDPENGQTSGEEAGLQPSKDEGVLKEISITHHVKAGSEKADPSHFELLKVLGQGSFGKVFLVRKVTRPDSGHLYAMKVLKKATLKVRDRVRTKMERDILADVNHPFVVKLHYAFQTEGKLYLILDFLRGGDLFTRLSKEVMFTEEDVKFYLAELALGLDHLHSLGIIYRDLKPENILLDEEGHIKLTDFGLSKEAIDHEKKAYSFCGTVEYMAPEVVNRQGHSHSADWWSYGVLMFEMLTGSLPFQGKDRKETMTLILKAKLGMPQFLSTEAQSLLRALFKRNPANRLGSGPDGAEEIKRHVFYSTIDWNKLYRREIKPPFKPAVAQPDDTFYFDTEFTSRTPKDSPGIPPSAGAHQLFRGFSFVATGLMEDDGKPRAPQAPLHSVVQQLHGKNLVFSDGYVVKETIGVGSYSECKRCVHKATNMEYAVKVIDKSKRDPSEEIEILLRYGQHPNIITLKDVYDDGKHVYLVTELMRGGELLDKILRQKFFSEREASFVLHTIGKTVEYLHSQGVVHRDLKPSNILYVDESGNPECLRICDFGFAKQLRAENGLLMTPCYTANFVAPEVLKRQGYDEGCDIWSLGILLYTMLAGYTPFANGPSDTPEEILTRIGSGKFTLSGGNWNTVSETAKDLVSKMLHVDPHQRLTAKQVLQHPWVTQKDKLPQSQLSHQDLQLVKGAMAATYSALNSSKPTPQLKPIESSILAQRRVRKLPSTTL
Chain of Dual specificity mitogen-activated protein kinase kinase 1 (Homo sapiens) (Q02750 whole entry): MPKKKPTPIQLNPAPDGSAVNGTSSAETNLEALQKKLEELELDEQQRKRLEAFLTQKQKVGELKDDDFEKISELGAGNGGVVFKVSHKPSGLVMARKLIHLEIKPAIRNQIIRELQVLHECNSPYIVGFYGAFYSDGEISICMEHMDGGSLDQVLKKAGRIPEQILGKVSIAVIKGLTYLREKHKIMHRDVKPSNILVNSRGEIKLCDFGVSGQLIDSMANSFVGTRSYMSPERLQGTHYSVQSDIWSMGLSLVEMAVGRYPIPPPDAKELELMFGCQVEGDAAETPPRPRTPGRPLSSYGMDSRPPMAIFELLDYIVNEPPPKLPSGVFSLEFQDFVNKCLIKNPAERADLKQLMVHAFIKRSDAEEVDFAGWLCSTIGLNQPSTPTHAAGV
Chain of Proto-oncogene tyrosine-protein kinase Src (Homo sapiens) (P12931 2-536 limits assumed): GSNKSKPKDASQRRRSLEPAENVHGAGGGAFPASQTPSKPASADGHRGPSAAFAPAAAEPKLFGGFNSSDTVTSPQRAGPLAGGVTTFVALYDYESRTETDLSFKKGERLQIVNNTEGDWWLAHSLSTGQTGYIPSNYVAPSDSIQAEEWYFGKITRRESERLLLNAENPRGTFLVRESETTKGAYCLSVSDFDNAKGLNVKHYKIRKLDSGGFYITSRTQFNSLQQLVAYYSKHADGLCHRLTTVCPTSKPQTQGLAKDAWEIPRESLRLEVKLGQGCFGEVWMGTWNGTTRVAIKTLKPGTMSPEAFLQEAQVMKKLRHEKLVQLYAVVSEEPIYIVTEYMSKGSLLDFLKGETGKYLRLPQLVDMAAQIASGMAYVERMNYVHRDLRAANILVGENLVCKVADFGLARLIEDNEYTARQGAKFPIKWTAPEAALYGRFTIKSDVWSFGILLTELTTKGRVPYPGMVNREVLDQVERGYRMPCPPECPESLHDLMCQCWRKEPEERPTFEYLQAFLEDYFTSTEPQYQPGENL
Chain of Mitogen-activated protein kinase kinase kinase 9 (Homo sapiens) (P80192 whole entry, looked up): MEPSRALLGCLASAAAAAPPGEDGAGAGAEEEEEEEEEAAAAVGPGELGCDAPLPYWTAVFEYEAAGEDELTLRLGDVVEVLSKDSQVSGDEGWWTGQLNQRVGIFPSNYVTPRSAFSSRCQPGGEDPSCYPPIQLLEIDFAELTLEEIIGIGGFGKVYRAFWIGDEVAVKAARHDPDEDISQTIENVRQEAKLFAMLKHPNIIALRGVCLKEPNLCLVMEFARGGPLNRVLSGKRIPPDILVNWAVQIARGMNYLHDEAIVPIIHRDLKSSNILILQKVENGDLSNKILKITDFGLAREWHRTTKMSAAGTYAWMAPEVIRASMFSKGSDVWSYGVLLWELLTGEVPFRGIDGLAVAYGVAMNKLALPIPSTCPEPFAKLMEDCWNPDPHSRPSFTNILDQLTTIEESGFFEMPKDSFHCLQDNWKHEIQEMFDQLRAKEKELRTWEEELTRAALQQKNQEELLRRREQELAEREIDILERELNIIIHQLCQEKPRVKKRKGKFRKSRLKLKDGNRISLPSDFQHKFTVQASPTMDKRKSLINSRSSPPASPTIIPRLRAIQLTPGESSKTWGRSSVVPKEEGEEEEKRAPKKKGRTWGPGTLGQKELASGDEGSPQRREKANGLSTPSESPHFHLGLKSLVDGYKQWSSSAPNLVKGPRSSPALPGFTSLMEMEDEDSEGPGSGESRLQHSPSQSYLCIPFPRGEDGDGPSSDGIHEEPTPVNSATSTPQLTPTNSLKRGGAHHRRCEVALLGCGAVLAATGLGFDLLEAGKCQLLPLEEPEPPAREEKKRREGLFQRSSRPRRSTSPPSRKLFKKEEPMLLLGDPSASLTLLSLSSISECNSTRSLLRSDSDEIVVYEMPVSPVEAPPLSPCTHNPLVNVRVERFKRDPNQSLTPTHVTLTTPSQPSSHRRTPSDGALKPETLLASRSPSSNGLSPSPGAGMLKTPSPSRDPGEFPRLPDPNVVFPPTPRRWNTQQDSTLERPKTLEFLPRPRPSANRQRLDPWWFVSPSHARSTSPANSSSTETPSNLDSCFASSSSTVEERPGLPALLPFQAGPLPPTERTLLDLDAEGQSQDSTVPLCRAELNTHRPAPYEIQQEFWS
Chain of Calcium/calmodulin-dependent protein kinase type 1 (Homo sapiens) (Q14012 whole entry, looked up): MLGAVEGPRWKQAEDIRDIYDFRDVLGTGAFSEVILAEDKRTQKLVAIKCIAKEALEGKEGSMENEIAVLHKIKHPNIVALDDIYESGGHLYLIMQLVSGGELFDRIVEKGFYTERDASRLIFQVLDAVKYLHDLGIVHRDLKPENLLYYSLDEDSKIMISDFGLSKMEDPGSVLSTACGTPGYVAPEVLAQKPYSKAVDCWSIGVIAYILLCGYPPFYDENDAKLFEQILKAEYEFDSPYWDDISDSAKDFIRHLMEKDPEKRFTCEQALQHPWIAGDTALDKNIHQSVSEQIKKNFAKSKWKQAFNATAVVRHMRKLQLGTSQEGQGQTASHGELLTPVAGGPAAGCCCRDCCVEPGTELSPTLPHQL
Chain of Tyrosine-protein kinase Yes (Homo sapiens) (P07947 2-543 limits assumed): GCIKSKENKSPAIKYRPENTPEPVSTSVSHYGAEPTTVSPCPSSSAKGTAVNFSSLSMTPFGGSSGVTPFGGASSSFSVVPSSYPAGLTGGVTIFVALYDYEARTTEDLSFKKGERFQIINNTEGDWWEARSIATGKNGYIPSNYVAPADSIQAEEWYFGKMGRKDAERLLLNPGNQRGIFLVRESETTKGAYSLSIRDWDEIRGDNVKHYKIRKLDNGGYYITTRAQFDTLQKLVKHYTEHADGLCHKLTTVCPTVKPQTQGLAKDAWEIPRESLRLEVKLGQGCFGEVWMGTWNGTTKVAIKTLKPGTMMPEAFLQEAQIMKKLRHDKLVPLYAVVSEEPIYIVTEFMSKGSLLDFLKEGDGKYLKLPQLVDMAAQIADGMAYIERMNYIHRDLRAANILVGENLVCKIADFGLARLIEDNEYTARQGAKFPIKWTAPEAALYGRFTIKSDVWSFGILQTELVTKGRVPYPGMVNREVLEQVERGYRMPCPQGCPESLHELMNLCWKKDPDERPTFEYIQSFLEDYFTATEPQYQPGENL
Chain of Tyrosine-protein kinase Lck (Homo sapiens) (P06239 2-509 limits assumed): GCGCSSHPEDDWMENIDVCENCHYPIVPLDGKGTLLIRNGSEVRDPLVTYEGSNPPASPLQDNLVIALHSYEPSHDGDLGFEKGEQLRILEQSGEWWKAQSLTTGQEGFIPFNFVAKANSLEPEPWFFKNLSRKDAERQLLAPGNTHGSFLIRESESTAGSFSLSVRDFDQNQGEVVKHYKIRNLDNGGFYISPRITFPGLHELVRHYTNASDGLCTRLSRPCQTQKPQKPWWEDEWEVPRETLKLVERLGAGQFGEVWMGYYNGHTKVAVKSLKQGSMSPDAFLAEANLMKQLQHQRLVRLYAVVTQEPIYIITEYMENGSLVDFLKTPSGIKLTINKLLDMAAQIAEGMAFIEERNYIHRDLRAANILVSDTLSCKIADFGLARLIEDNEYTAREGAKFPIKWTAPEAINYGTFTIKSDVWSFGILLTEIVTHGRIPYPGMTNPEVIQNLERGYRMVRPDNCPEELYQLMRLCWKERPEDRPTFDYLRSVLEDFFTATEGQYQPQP
Chain of Serine/threonine-protein kinase Chk2 (Homo sapiens) (O96017 whole entry): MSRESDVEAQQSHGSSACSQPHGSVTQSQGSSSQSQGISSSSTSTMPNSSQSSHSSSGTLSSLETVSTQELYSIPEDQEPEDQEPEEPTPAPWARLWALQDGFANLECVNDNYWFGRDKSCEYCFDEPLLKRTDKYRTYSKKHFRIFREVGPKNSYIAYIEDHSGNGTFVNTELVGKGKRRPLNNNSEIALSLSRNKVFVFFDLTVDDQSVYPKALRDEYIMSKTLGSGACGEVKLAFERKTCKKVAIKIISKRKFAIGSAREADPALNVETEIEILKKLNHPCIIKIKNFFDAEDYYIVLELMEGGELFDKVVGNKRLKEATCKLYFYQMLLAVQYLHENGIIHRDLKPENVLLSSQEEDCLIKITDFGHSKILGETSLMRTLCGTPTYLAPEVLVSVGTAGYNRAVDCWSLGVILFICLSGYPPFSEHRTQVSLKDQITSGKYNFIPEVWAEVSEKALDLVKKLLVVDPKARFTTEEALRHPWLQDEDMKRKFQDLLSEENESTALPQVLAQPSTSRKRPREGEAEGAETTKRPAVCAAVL

Structure (SMILES): CC(C)CCNc1cc(-c2cnc3ccc(NC4CCN(C)CC4)nn23)ccn1
inhibition (Plasmodium berghei): Active

Structure (SMILES): CC(C)CCNc1ccc(-c2cnc3ccc(N4CCC(N(C)C)CC4)nn23)cn1
remaining at 0.5 h [1]: 80%
inhibition (Plasmodium berghei): Active
remaining at 0.5 h [2]: 84%

Structure (SMILES): CC(C)CCNc1ncc(-c2cnc3ccc(N[C@H]4CC[C@H](N)CC4)nn23)cn1
inhibition (Plasmodium berghei): Active

Structure (SMILES): N#Cc1ccc(-c2cnc3ccc(NCCc4cccnc4)nn23)cc1
inhibition (Plasmodium berghei): Active

Structure (SMILES): CC(C)CCNc1ncc(-c2cnc3ccc(NC4CCN(C)CC4)nn23)cn1
inhibition (Plasmodium berghei): Active

Structure (SMILES): Fc1cccc(-c2cnc3ccc(NCCc4cccnc4)nn23)c1
inhibition (Plasmodium berghei): Active

Structure (SMILES): CC(C)CCNc1ccc(-c2cnc3ccc(NC4CN(C)C4)nn23)cn1
inhibition (Plasmodium berghei): Active

Structure (SMILES): CC(C)CCNc1ccc(-c2cnc3ccc(NC4CCN(C)CC4)nn23)cn1
inhibition [3]: Active
CLint scaled [4]: 49.7 mL/min/kg
inhibition [5]: Active
inhibition [6]: Active
inhibition (Plasmodium vivax): Active
inhibition (Plasmodium berghei): Active
inhibition [7]: Active
inhibition [8]: Active
inhibition [9]: Active
inhibition [10]: Active
inhibition [11]: Active
inhibition (Homo sapiens): Active
remaining at 0.5 h [2]: 63%
inhibition [12]: Active
inhibition [13]: Active
inhibition [14]: Active

Structure (SMILES): CC(C)CCNc1ccc(-c2cnc3ccc(N4CCN(C)CC4)nn23)cn1
inhibition (Plasmodium berghei): Active

Structure (SMILES): CC(C)CCNc1ccc(-c2cnc3ccc(NC4CCN(C)C4)nn23)cn1 (centres undefined)
remaining at 0.5 h [1]: 63%
inhibition (Plasmodium vivax): Active
inhibition (Plasmodium berghei): Active
inhibition [10]: Active
remaining at 0.5 h [2]: 74%

Structure (SMILES): CC(=O)Nc1cccc(-c2cnc3ccc(N[C@H]4CC[C@H](N)CC4)nn23)c1
inhibition (Plasmodium berghei): Active

Structure (SMILES): CN1CCC(Nc2ccc3ncc(-c4cccc(NC(=O)C5CC5)c4)n3n2)CC1
inhibition (Plasmodium berghei): Active

Structure (SMILES): CN1CCC(Nc2ccc3ncc(-c4ccc(NCC5CC5)nc4)n3n2)CC1
inhibition (Plasmodium berghei): Active

Structure (SMILES): CC(C)CCOc1ccc(-c2cnc3ccc(N[C@H]4CC[C@H](N)CC4)nn23)cn1
inhibition (Plasmodium berghei): Active

More lines, now with the values ahead:

inhibition (Plasmodium berghei): Active
Structure (SMILES): COCCNc1ccc(-c2cnc3ccc(NC4CCN(C)CC4)nn23)cn1

inhibition (Plasmodium berghei): Active
Structure (SMILES): CC(C)CCNC(=O)c1ccc(-c2cnc3ccc(N[C@H]4CC[C@H](N)CC4)nn23)cc1

inhibition (Plasmodium berghei): Active
Structure (SMILES): CC(C)CCNc1nccc(-c2cnc3ccc(NC4CCN(C)CC4)nn23)n1

inhibition (Plasmodium berghei): Active
Structure (SMILES): CC(=O)Nc1cccc(-c2cnc3ccc(NCCc4ccccn4)nn23)c1

inhibition (Plasmodium berghei): Active
Structure (SMILES): CC(C)CCNc1ccc(-c2cnc3ccc(NC4CCNCC4)nn23)cn1

inhibition (Plasmodium berghei): Active
Structure (SMILES): NC(=O)c1ccc(-c2cnc3ccc(NCCc4ccccn4)nn23)cc1

inhibition (Plasmodium berghei): Active
Structure (SMILES): CCCCNc1ccc(-c2cnc3ccc(NC4CCN(C)CC4)nn23)cn1

inhibition (Plasmodium berghei): Active
Structure (SMILES): CC(C)CCNC(=O)c1ccc(-c2cnc3ccc(NC4CCN(C)CC4)nn23)cc1

inhibition (Plasmodium berghei): Active
Structure (SMILES): NC(=O)c1ccc(-c2cnc3ccc(NCCc4cccnc4)nn23)cc1

inhibition (Plasmodium berghei): Active
Structure (SMILES): COC(=O)Nc1cccc(-c2cnc3ccc(NC4CCN(C)CC4)nn23)c1

remaining at 0.5 h [1]: 90%
inhibition (Plasmodium vivax): Active
inhibition (Plasmodium berghei): Active
inhibition [15]: Active
inhibition [16]: Active
inhibition [10]: Active
inhibition [11]: Active
remaining at 0.5 h [2]: 90%
inhibition [17]: Active
Structure (SMILES): CC(C)CCNc1ccc(-c2cnc3ccc(N4CCC(N)CC4)nn23)cn1
